The source made the active and inactive calls. The calls are words filed in the database; no cut-off is given here.

Series [1] has as its system CREB-binding protein/Histone acetyltransferase p300/Cellular tumor antigen p53 (Homo sapiens), P04637+Q09472+Q92793 [Y220C]. The series can be described thus: AceTAC activity at FLAG-tagged p53Y220C mutant (unknown origin) expressed in human NCI-H1299 cells expressing p300/CBP assessed as increase in p53 acetylation at lysine 382 residue at 10 uM incubated for 24 hrs by western blot analysis relative to control. The series is classed as cell-based. In short, it runs like this:
(§1)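 NCI-H1299 (p53Y220C) cells were treated at 0.1–10 μM (0.1, 0.3, 1, 3 or 10 μM) for 24 h. Lysates were Western blotted for p53 and p53K382ac, with vinculin as loading control. p53K382ac was normalised to total p53Y220C and quantified from two or three independent experiments.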

Another series relates to NCI-H1299. The series can be described thus: Inhibition of colony formation in human NCI-H1299 cells expressing p53Y220C mutant at 1 uM incubated for 14 days by crystal violet staining based analysis. The series is classed as functional, cell-based. To be noted: time 14.0 day. In a few lines:
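Clonogenic assay in NCI-H1299 (p53Y220C) cells exposed to DMSO or 1, 3 or 10 μM for 14 days. Colonies were fixed and stained with crystal violet. Images are representative of two independent experiments.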

The subject of series [2] is CREB-binding protein/Histone acetyltransferase p300/Cellular tumor antigen p53 (Homo sapiens), P04637+Q09472+Q92793 [Y220C]. The series can be described thus: Induction of interaction between FLAG-tagged p53Y220C mutant (unknown origin) and p300/CBP expressed in human NCI-H1299 cells assessed as ternary complex formation at 10 uM incubated for 24 hrs by co-immunoprecipitation analysis. The series is classed as cell-based. In a few lines:
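NCI-H1299 p53-null and p53Y220C cells were treated with DMSO or compound at 10 μM for 24 h. p53-FLAG pull-down was followed by Western blotting for associated p300. Representative of two independent experiments.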

Series [3] shares this test system. Put plainly: AceTAC activity at FLAG-tagged p53Y220C mutant (unknown origin) expressed in human NCI-H1299 cells expressing p300/CBP and transfected with control siRNA assessed as increase in p53 acetylation at lysine 382 residue at 1 to 10 uM incubated for 24 hrs by western blot analysis. The series is classed as cell-based. The settings on record: dose 1-10 µM. In short, it runs like this: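 NCI-H1299 cells stably expressing p53Y220C were given control or p300 siRNA, then treated at 0, 1 or 10 μM for 24 h. Lysates were Western blotted for p53 and p53K382ac. The acetylation level was normalised to vinculin and quantified from two independent experiments.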

For series [4] the test system is unchanged. The series can be described thus: Induction of interaction between FLAG-tagged p53Y220C mutant (unknown origin) and p300/CBP expressed in human NCI-H1299 cells at 10 uM pretreated for 2 hrs with p53Y220C mutant binder, PK9328 followed by incubation with compound for 18 hrs by co-immunoprecipitation analysis. It is filed as cell-based. In a few lines:
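NCI-H1299 (p53Y220C) cells were pretreated for 2 h with a 10 μM p53Y220C binder or a 10 μM p300 binder, then given compound at 3 μM for 18 h. p53-FLAG pull-down was followed by Western blot analysis.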

Series [5] has the same test system. Put plainly: AceTAC activity at FLAG-tagged p53Y220C mutant (unknown origin) expressed in human NCI-H1299 cells expressing p300/CBP assessed as increase in p53 acetylation at lysine 382 residue at 10 uM pretreated for 2 hrs with p300/CBP bromodomain binder, 4-(2-(5-(3,5-dimethylisoxazol-4-yl)-2-(3-fluoro-4-methoxyphenethyl)-1H-benzo[d]imidazol-1-yl)ethyl)morpholine followed by incubation with compound for 18 hrs by western blot analysis. The series is classed as cell-based.

For series [6] the test system is unchanged. The series can be described thus: AceTAC activity at FLAG-tagged p53Y220C mutant (unknown origin) expressed in human NCI-H1299 cells expressing p300/CBP assessed as upregulation of p21 mRNA expression at 3 uM incubated for 24 hrs by RT-qPCR analysis. The series is classed as cell-based. In short, it runs like this:
(§2)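 NCI-H1299 p53Y220C cells were treated with DMSO or compound at 3 μM for 24 h. mRNA of p53-target genes was measured by RT-qPCR, normalised to GAPDH and expressed relative to DMSO control. Values are mean ± SD of three independent experiments.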

Series [7] shares this test system. Put plainly: AceTAC activity at FLAG-tagged p53Y220C mutant (unknown origin) expressed in human NCI-H1299 cells expressing p300/CBP assessed as upregulation of GADD45A mRNA expression at 3 uM incubated for 24 hrs by RT-PCR analysis. It is filed as cell-based. In short, it runs like this:
as §2

Series [8] has the same test system. The series can be described thus: AceTAC activity at FLAG-tagged p53Y220C mutant (unknown origin) expressed in human NCI-H1299 cells expressing p300/CBP assessed as BAX mRNA expression at 3 uM incubated for 24 hrs by RT-PCR analysis. The series is classed as cell-based. In a few lines:
as §2

Series [9] has the same test system. Put plainly: AceTAC activity at FLAG-tagged p53Y220C mutant (unknown origin) expressed in human NCI-H1299 cells expressing p300/CBP assessed as downregulation of SLC7A11 mRNA expression at 3 uM incubated for 24 hrs by RT-PCR analysis. The series is classed as cell-based. In short, it runs like this:
as §2

A further series deals with NUGC-3. The series can be described thus: Antiproliferative activity against human NUGC-3 cells harboring p53Y220C mutant assessed as inhibition of cell growth incubated for 72 hrs by WST-8 assay. The series is classed as functional. In a few lines:
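BxPC3 or NUGC-3 cells were treated with DMSO or compound over a concentration range for 72 h before the viability read-out. Values are mean ± SD of technical triplicates from three biological experiments.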

Series [10] deals with CREB-binding protein/Histone acetyltransferase p300/Cellular tumor antigen p53 (Homo sapiens), P04637+Q09472+Q92793 [Y220C]. The series can be described thus: AceTAC activity at p53Y220C mutant in human NUGC-3 cells expressing p300/CBP assessed as increase in p53 acetylation at lysine 382 residue incubated for 24 hrs by western blot analysis. To be noted: dose 1-10 µM. The series is classed as cell-based. In short, it runs like this:
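BxPC3 or NUGC-3 cells, which express p53Y220C endogenously, were treated with DMSO or compound at 1, 3 or 10 μM for 24 h. Lysates were Western blotted for p53 and p53K382ac, with vinculin as loading control. Representative of two independent experiments.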

A further series relates to PNT2. The series can be described thus: Cytotoxicity against human PNT2 cells assessed as inhibition of cell growth incubated for 72 hrs by WST-8 assay. The settings on record: pnt2, 72 h. It is filed as toxicity, cell-based. In short, it runs like this: (§3)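 U2OS (WT p53) or normal prostate PNT2 cells were treated for 72 h at the indicated concentrations. Viability is mean ± SD of technical triplicates from two biological experiments.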

A short description of series [11]: Cytotoxicity against human U2OS cells harboring wild type p53 assessed as inhibition of cell growth at 10 uM incubated for 72 hrs by WST-8 assay. It is filed as toxicity, cell-based. In short, it runs like this: as §3
Series [12] in a line: Cytotoxicity against human PNT2 cells assessed as inhibition of cell growth at 10 uM incubated for 72 hrs by WST-8 assay. The series is classed as toxicity, cell-based. In a few lines:
as §3

Series [13] can be described thus: Plasma concentration in Swiss albino mouse at 50 mg/kg, ip measured after 8 hrs by LC-MS/MS analysis. The series is classed as ADME, organism-based. In a few lines: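 Swiss albino mice received a single 50 mg/kg intraperitoneal injection. Plasma levels were followed over 8 h. Each point is the mean ± SEM of three mice.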
Series [14] is described as follows: Toxicity in Swiss albino mouse assessed as tolerability at 50 mg/kg, ip measured for 8 hrs. The series is classed as organism-based. The settings on record: in vivo.
Series [15] deals with CREB-binding protein/Histone acetyltransferase p300/Cellular tumor antigen p53 (Homo sapiens), P04637+Q09472+Q92793 [Y220C]. The series can be described thus: AceTAC activity at FLAG-tagged p53Y220C mutant (unknown origin) expressed in human NCI-H1299 cells expressing p300/CBP assessed as increase in p53 acetylation at lysine 382 residue at 3 uM incubated for 24 hrs by western blot analysis. It is filed as cell-based. In a few lines:
as §1

Take `CCn1c2ccc(CNCCOCCOCCOCCC(=O)NCCOc3ccc(CCc4nc5cc(-c6c(C)noc6C)ccc5n4CCN4CCOCC4)cc3F)cc2c2ccc(-c3cc(C)cs3)cc21`: the Activity in series [1] is 235%; in [10], “Dose-Dependent Effect”; in [14], “Non-Toxic”. Also, the inhibition entry in the series on NCI-H1299 was “Active”. The result in [2], in series [3], in [6], in series [7], in [9] and in series [15] was Active. Besides, the outcome in series [4], in [5] and in [8] was inactive. Moreover, the GI50 was 1830 nM with NUGC-3 and > 10 µM in the series with PNT2. Further, the inhibition at 72 h, 10 µM is 30% in series [11] and ~30% in series [12]. In addition, in [13], the concentration at 8 h was > 400 nM.
